Compound activity as filed in PubChem BioAssay.
Only some compounds are listed: those with a hit (about 2.6% of all), similar ones and a draw of the others.
Yeast growth inh: growth inhibitors of yeast BB579 in restrictive medium, primary screen, yeast lifespan-shortening project, S. cerevisiae. AID 804, 2007. inhibition, % at 10 µM. actives 0.51% (n = 140,000). OD615, 48 h;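 active = inhibition above a set limit, 3 SD over the mean compound inhibition, cut at about 44% in these data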
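Test system: DeaD yeast strain BB579 / Buffer or medium: restrictive glucose-based CSMM-D medium / Doses: single 10 µM dose / Schedule: 4 h cell preincubation, 48 h compound exposure, 30 °C humidified / Technique: culture absorbance at 615 nm / Controls: amphotericin B positive control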
Yeast lifespan up: compounds extending yeast replicative lifespan, primary screen, S. cerevisiae, OD615 | S. cerevisiae growth with nicotinamide; deaD strain in restrictive glucose medium | inhibition of the nicotinamide effect, % at 10 µM | actives 0.68% (n = 130,000) | AID 775, 2007;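 active = inhibition above a set limit, placed 3 SD over the median of all compounds, cut at about 26% in these data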;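 note: 0% = nicotinamide-treated wells and 100% = cells grown without nicotinamide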
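Material: Modified budding yeast, DeaD strain | Medium: Restrictive glucose medium | Probe or stimulus: 1.5 mM nicotinamide | Dosing: Single dose 10 µM compound, 0.25% DMSO | Times: 48 h at 30 °C | Technique: OD615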
RAM inhibit: inhibitors of the yeast RAM network, primary screen, dse1pr::URA3 reporter, 5-FOA selection; S. cerevisiae dse1pr::URA3 reporter, 5-FOA growth OD615, 2 d; analog-sensitive cbk1-as2 kinase mutant strain; inhibition, % at 50 µM; actives 1.8% (n = 190,000); AID 868, 2007;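 active = inhibition above a set limit, 3 SD over mean compound inhibition, cut at about 8.4% in these data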;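 note: 0% = DMSO-only wells with no growth and 100% = 10 µM 1-NA-PP1 full growth; inhibition rescues growth on 5-FOA so higher OD means more RAM inhibition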
* hit, by the source's call; nt = no result shown.

SMILES	Yeast growth inh	Yeast lifespan up	RAM inhibit
CCOc1ccc2nc(NS(C)(=O)=O)sc2c1	-43	0	2
COc1ccc(C(=O)C/C(=C\C(=O)c2ccc(C)cc2)c2ccccc2)cc1	-23	33*	11*
CCCCCCCC(O)CC(CC1CCCCC1)C(=O)NN (stereo unspecified)	23	-4	0
OCC1(Cc2ccccc2)CCCN(Cc2ccn[nH]2)C1 (stereo unspecified)	nt	nt	3
Cc1ccc(-n2ncc3c(SCc4cccnc4)ncnc32)c(C)c1	nt	nt	0
CCOC(=O)c1cnc(SCC(=O)Nc2nc(C)c(C)s2)nc1N	-48	-9	0
O=C(CSc1ncnc2scc(-c3ccccc3)c12)N1CCN(c2ccccc2F)CC1	-33	-5	3
O=C(O)c1cc2nc(-c3ccccc3)cc(C(F)(F)F)n2n1	29	57*	0
COC(=O)C1CCN(c2ccc(Cl)nn2)CC1	nt	nt	1
Cc1ccc(C)c(NC(=O)COC(=O)CNC(=O)c2ccccc2Cl)c1	nt	nt	2
CCCCCCn1c(=O)c(Cc2ccccc2)c(O)c2ccccc21	nt	nt	7
OC(CNCCc1ccc(C(F)(F)F)cc1)COc1ccc2ccccc2c1 (stereo unspecified)	63*	-10	0
O=c1oc2ccc(Cl)cc2cc1-c1nnc(Nc2cccc(C(F)(F)F)c2)s1	-49	6	2
CN(C)S(=O)(=O)c1cccc(NC(=O)COC(=O)c2cn(-c3ccccc3)nc2-c2ccccc2)c1	-20	4	9.1*
CC1CC1c1ccc(/C=C(\C#N)C(=O)Nc2cc(Cl)ccc2Cl)o1 (stereo unspecified)	-11	2	8.7*
Cc1cc(C)nc(-n2cc(C(=O)c3cc(F)ccc3O)cn2)n1	-28	30*	-2
O=C1c2ccccc2N2C(=O)c3ccccc3C2N1O (stereo unspecified)	-33	39*	0
O=c1[nH]c2cc3c(cc2cc1CN(Cc1cccnc1)C(=S)NCc1ccco1)OCCO3	nt	nt	0
O=C(N/N=C/c1cccc(OC(=O)N2CCOCC2)c1)c1cccs1	-8	0	0
COc1ccc2[nH]c3c(=O)n4c(nc3c2c1)SCCC4	nt	nt	6
COc1ccc(/C(C)=N/OC/C(O)=C(\C#N)c2nc3ccccc3[nH]2)cc1OC	nt	nt	2
Cc1ccnn1CCC(=O)N1CCCC(CCC(=O)N2CCN(c3ccccn3)CC2)C1 (stereo unspecified)	nt	nt	0
COc1cc(OC)cc(C(=O)NC(=S)NCc2ccco2)c1	-52	-7	9.5*
Cc1nc(N2N=C(c3ccc(Cl)cc3)CC2c2ccco2)sc1C(=O)N(C)C (stereo unspecified)	nt	nt	1
Cc1cc(Nc2ccccc2)nc(NCc2ccccc2)n1	-33	-2	4
SMILES	Yeast growth inh	Yeast lifespan up	RAM inhibit
O=C(COC(=O)c1cccnc1Nc1cccc(C(F)(F)F)c1)NC1CCS(=O)(=O)C1 (stereo unspecified)	6	-1	0
CN(C)S(=O)(=O)N1CCCC(C(=O)c2ccc(-c3ccccc3)c(F)c2)C1 (stereo unspecified)	nt	nt	7
Cc1cc(C)nc(Sc2ncnc3c2oc2ccccc23)n1	11	-7	2
O=C(Nc1ccc2oc(Cc3ccc(Cl)cc3)nc2c1)c1cccnc1	-11	-4	-1
CCO[C@H]1OC(C(=O)Nc2ccccc2)=C[C@@H](c2ccc(C(F)(F)F)cc2)[C@@H]1CCCO	nt	nt	9.0*
CC(C)(C)NC(=O)CCCSc1nc2ccccc2s1	nt	nt	1
CC(=O)Nc1ccc(C(=O)OCC(=O)N(Cc2ccccc2)C(C)(C)C)cc1	-14	54*	0
COc1cc(/C=c2\s/c(=C\C(=O)C(C)(C)C)[nH]c2=O)cc(OC)c1OC	nt	nt	8.8*
O=S(=O)(c1ccc(Cl)s1)N1CCC(Cc2ccccc2)CC1	-10	-8	8.9*
O=C(CN(c1ccccc1)S(=O)(=O)c1ccccc1)NCCSCc1ccco1	-33	-7	1
O=C(N/N=C\c1cccc([N+](=O)[O-])c1O)C1COc2ccccc2O1 (stereo unspecified)	64*	-6	-1
Cc1cc(O)c(/C=N/Nc2ccc(Cl)cc2)c(=O)o1	97*	-28	2
Nc1nc(-c2ccccc2)c(N=Nc2ccccc2Cl)s1	-22	-2	9.2*
C/C(=N/NC(=O)c1ccccc1)C1=C(O)CC(C)(C)CC1=O	nt	nt	-1
O=C1NC2(CCCCC2)NN1c1ccccc1	-12	-4	2
CCn1c2ccccc2c2cc(NC(=O)COc3ccc(OC)cc3)ccc21	-20	-13	5
C=C(C(=O)c1ccccc1)C(C)C(=C)C(=O)c1ccccc1	-29	46*	0
COc1ccc(-c2cc(-c3ccccc3O)[nH]n2)cc1	76*	-13	-1
COc1cc(C(=O)N2CCC(O)(c3ccccc3)CC2)cc(OC)c1OC	-13	-20	1
Cc1nc2ccc(NC(=O)COc3ccccc3C)cc2s1	nt	nt	3
Cc1ccc(C(=O)c2c(NC(=O)c3ccccc3C)sc(C)c2C)cc1	-47	-25	10*
COc1cc(C2C(N3C(=O)c4ccccc4C3=O)C(=O)N2c2cccc(C)c2)cc(OC)c1OC (stereo unspecified)	-29	4	5
COc1cc(/C=C(\C#N)C(=O)Nc2cccnc2)ccc1OC(C)C	5	-10	0
N#CC1(NC(=O)CN2CCc3ccccc3C2)CCCC1	nt	nt	2
CCOC(=O)c1ccc(N=c2sc(C(=O)OC)cc(=O)n2-c2ccc(C(=O)OCC)cc2)cc1	-34	4	6
SMILES	Yeast growth inh	Yeast lifespan up	RAM inhibit
Cc1ccccc1NC(=O)OCc1cccnc1Sc1ccc(Cl)cc1	-25	-9	9.9*
COc1ccc(Cn2c(C3CC3)nc3ccc(NC(C)=O)cc3c2=O)cc1	-42	6	10*
COC(=O)Cn1c(=NC(=O)c2cc(-c3cccs3)nc3ccccc23)sc2cc(S(N)(=O)=O)ccc21	-35	3	7
N#CCC(=O)Nc1ccc(C(F)(F)F)cc1N1CCOCC1	nt	nt	1
CN(C)c1ccc(NC(=O)c2sc(SCC(=O)Nc3nccs3)nc2N)cc1	-46	-1	4
O=C(Nc1cc(Sc2nc3ccccc3s2)cc([N+](=O)[O-])c1)c1cccc(F)c1F	-30	0	4
O=C(Oc1ccc(=O)n(-c2ccccc2)n1)c1ccccc1	-52	36*	-1
O=C1CCC/C(=N/Nc2ccc(Cl)cc2)C1	nt	nt	1
C=CCn1c(=O)c(C(=O)NCCN(CC)CC)c(O)c2ccccc21	-25	-4	0
COc1ccc(NC(=O)C2CCN(S(=O)(=O)c3ccc(Br)s3)CC2)cc1OC	-44	17	10*
O=C(NCc1ccccc1)c1cccc(Br)n1	-23	-6	-1
Oc1c(Br)cc(Cl)cc1C=Nc1ccc(N2CCOCC2)cc1	nt	nt	0
CCOC(=O)c1nn(-c2cccc(OC)c2)c2nc(CC)c(C#N)c(=O)n12	-30	4	8.4*
